Most compounds without a hit are left out; they make up all but 0.72% or so of the library.
GSH bead fluor: GSH bead compound fluorescence profile; fluorescence (KMESF) at 10 µM; GSH beads flow cytometry, compound fluorescence 488/530 nm; stronger effect = higher value; actives 0.25% (n = 190,000); in the data active = fluorescence above about 89;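 note: glutathione beads carrying GST-tagged Bcl family fusion proteins plus one bare bead set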
DTT redox prof: compounds producing H2O2 with reducing agent – biochemical, NIH compound library profiling, artefact control for MLSCN library redox annotation, primary screen. DTT-dependent redox cycling H2O2, phenol red/HRP absorbance; 100% = 100 µM peroxide control, 0% = buffer. activation, % at 10 µM. actives 0.03% (n = 200,000). AID 878;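 active = activation of at least 50% relative to the plate's high and low controls in the primary single-dose screen; inactive = activation below 50%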;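 note: compound incubated with DTT at 0.8 mM final as the reducing agent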
ABCB1 inh: inhibitors of human ABCB1 transporter, ABCG2 counter-screen; P08183; CCRF-Adr cells, JC-1 efflux, flow cytometry; inhibition, % at 6.6 µM; actives 0.067% (n = 190,000); in the data active = inhibition above about 40%;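 note: higher value means more JC-1 retained so stronger ABCB1 efflux block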
ABCG2 inh: inhibitors of human ABCG2 transporter, ABCB1 counter-screen | AID 1325 | IgMXP3 cells, JC-1 efflux, flow cytometry | Q9UNQ0 | actives 0.1% (n = 190,000) | inhibition, % at 6.6 µM;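 active = inhibition above 80%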
Target sequence (Q9UNQ0 whole entry, looked up): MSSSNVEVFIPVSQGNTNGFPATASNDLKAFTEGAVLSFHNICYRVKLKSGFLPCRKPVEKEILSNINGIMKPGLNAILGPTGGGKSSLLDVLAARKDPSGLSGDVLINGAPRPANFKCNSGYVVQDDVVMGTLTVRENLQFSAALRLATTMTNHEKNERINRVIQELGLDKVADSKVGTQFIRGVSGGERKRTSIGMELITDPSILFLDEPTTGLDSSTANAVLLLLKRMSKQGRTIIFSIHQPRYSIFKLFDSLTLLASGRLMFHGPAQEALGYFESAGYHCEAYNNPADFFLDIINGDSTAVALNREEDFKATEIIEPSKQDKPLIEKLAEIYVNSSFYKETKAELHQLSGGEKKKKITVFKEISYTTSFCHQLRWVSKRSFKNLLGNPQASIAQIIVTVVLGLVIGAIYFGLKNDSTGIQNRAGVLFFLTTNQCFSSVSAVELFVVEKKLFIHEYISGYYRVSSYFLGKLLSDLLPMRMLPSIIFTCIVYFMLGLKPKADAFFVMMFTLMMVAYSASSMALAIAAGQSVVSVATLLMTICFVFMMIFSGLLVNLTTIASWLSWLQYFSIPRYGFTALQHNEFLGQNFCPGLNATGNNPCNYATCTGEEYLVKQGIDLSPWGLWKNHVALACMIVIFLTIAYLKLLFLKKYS
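Test system: IgMXP3 cells (ABCG2) mixed with DDAO far-red-labelled CCRF-Adr cells (ABCB1). Reagent: JC-1 transporter substrate. Compound dosing: single test compound dose, 6.6 µM final. Times: 10 min compound exposure, 25 °C. Detection: flow cytometry of retained JC-1 fluorescence. Read-out basis: efflux inhibition in percent versus controls. Controls: nicardipine and DMSO wells.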
Avidin bead fluor: avidin bead compound fluorescence profile. Avidin beads, compound fluorescence 488/530 nm, flow cytometry; stronger effect = higher value. fluorescence (KMESF) at 10 µM. actives 0.38% (n = 220,000). AID 1775; in the data active = fluorescence above about 47
ABCB1 single pt: confirmation of human ABCB1 transporter inhibitors, ABCG2 counter-screen | shares compounds with ABCG2 inh | CCRF-Adr cells, JC-1 efflux, flow cytometry | inhibition, % at 6.6 µM | actives 7% (n = 270) | AID 1451;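 active = inhibition of pump activity above 50%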
ABCG2 confirm: confirmation of human ABCG2 transporter inhibitors, ABCB1 counter-screen | shares compounds with ABCG2 inh | IgMXP3 cells, JC-1 efflux, flow cytometry | inhibition, % at 6.6 µM | actives 6% (n = 270) | AID 1453;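 active = inhibition above 50%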
IgMXP3 autofluor: counter-screen for ABCG2 inhibitors: compound fluorescence in IgMXP3 cells; shares compounds with ABCG2 inh; compound autofluorescence 488/530 nm, flow; stronger effect = higher value; fluorescence at 6.6 µM; actives 30% (n = 270); AID 1480;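 active = fluorescence in ABCG2-expressing cells above the plate's control-well mean plus 3 SD, cut at about 15 in these data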
CCRF autofluor: counter-screen for ABCB1 inhibitors: compound fluorescence in CCRF-Adr cells | shares compounds with ABCG2 inh | fluorescence at 6.6 µM | actives 30% (n = 270) | compound autofluorescence 488/530 nm, flow cytometry; stronger effect = higher value;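 active = fluorescence beyond the plate control mean plus 3 SD, with a fluorescence-to-maximum score over 2, cut at about 25 in these data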
Hits are given with their value; 0 = inactive; - = no result shown.

SMILES	GSH bead fluor	DTT redox prof	ABCB1 inh	ABCG2 inh	Avidin bead fluor	ABCB1 single pt	ABCG2 confirm	IgMXP3 autofluor	CCRF autofluor
CCN(CC)c1nc(-c2cccc(OC)c2O)nc2ccccc12	0	0	0	83	0	0	0	17	108
OCCC#Cc1ccc(CN2CCN(Cc3ccccc3)C(CCO)C2)cc1 (stereo not given)	0	0	0	89	0	0	0	0	0
C=CCn1c(=O)[nH]c2cc(C(=O)N3CC=C(c4ccccc4)CC3)ccc2c1=O	0	0	0	0	0	-	-	-	-
COC(=O)c1cccc(NC(=O)c2cccnc2C(=O)O)c1C	0	0	0	0	0	-	-	-	-
NC(=S)N=Nc1c(O)[nH]c2ccc(F)cc12	0	0	0	0	0	0	0	0	0
O=Cc1c(Cl)[nH]c(=O)n1-c1ccccc1	0	0	0	104.1	0	0	0	0	0
O=c1ccn(Cc2ccc(F)cc2)c2ccnc(C(F)(F)F)c12	0	0	0	0	0	-	-	-	-
Cc1ccc(N2C(=O)NC(C(F)(F)F)(C(F)(F)F)C3=C2CC(C)(C)CC3=O)cc1	0	0	0	0	0	-	-	-	-
COc1ccc(NC(=O)Nc2ccc(F)cc2F)cc1	0	0	0	0	0	-	-	-	-
O=C(O)CNc1ccc(S(=O)(=O)C(F)(F)F)cc1[N+](=O)[O-]	-	-	-	-	0	-	-	-	-
O=C(NCCN1CCN(Cc2ccc([N+](=O)[O-])cc2)CC1)C(=O)Nc1ccccc1	0	0	0	0	0	-	-	-	-
Cc1ccnc(N/C=C(\C#N)c2nc(-c3cccc(Br)c3)cs2)c1	0	0	46.8	0	0	0	0	41.7	161
CC(C)(C)NC(=O)c1cccc(NC(=O)c2ccc(NC(=O)c3ccco3)cc2)c1	0	0	0	0	0	-	-	-	-
COC(=O)c1ccc(C(C(=O)NC2CCCCC2)N(C(=O)Cc2cccs2)C2CC2)cc1 (stereo not given)	0	0	0	0	0	-	-	-	-
COC(=O)c1sccc1N/N=C/c1cccc(Oc2ccccc2)c1	0	0	0	0	0	-	-	-	-
CCOC(=O)c1sc(Nc2nc3cc4c(cc3s2)OCO4)cc1C	102	0	195.0	175.3	417	0	0	0	0
CCc1cccc(CC)c1NC(=O)c1cc(CN2C(=O)c3ccccc3C2=O)ccc1OC	0	0	56.9	96.1	0	0	0	0	0
COc1cc(OC)cc(C(=O)N[C@H](C(=O)Nc2nc(-c3cc(OC)ccc3OC)cs2)C(C)C)c1	0	0	0	0	0	0	0	0	0
COc1cc(C(=O)NC(CCSC)C(=O)OCc2cc([N+](=O)[O-])cc3c2OCOC3)cc(OC)c1OC (stereo not given)	0	0	58	0	0	0	0	0	0
CN1CCCCCC1C(=O)N1CCC(N2CCC(C(=O)N3CCOCC3)CC2)CC1 (stereo not given)	0	0	0	0	0	-	-	-	-
C=CCc1cc(/C=C2/NC(=O)N(CC(=O)OC)C2=O)cc(OC)c1O	0	0	0	0	0	-	-	-	-
O=C1S/C(=C/c2ccc(N3CCOCC3)o2)C(=O)N1Cc1ccc(F)cc1	0	0	0	111	0	0	0	196	41
COCCn1c(SC(C)C(=O)Nc2ccc(Cl)cn2)nnc1-c1ccncc1 (stereo not given)	0	0	0	0	0	-	-	-	-
COC(=O)c1ccc(Oc2nc(NC(C)(C)C)nc(N3CCOCC3)n2)cc1	0	0	0	0	0	-	-	-	-
CCOc1ccccc1NC(=O)N1CCCC1C(=O)Nc1nnc(CC)s1 (stereo not given)	0	0	0	0	0	-	-	-	-
SMILES	GSH bead fluor	DTT redox prof	ABCB1 inh	ABCG2 inh	Avidin bead fluor	ABCB1 single pt	ABCG2 confirm	IgMXP3 autofluor	CCRF autofluor
N#CC(C#N)=C1C=C2C=C(N3CCOCC3)CCC2CC1 (stereo not given)	0	0	169	0	0	0	50	0	0
Cc1cc(C)nc(-n2nc(C)c3c(C(F)(F)F)cc(=O)[nH]c32)n1	0	0	0	0	0	0	0	0	0
Cc1sc(NC(=O)C2C3C=CC(C3)C2C(=O)O)c(C(N)=O)c1-c1ccc(C(C)C)cc1 (stereo not given)	0	0	0	0	0	-	-	-	-
CN(Cc1cccnc1)C(=O)CNC(=O)c1ccc(Cl)cc1Cl	0	0	0	0	0	-	-	-	-
Nc1c(C(=O)C2CC2)sc2nc(-c3cccs3)cc(C(F)(F)F)c12	0	0	42.3	0	0	0	0	92.2	271
COc1ccc(Cl)cc1NC(=O)COC(=O)CCCN1C(=O)c2ccccc2C1=O	0	0	0	0	0	0	0	0	0
C=CCn1c(COc2ccccc2)nnc1SC(C)C(=O)N/N=C/c1cc(Cl)ccc1O (stereo not given)	0	0	0	0	0	-	-	-	-
Nn1c(Cc2cccc3ccccc23)nnc1SCc1ccc(Cl)c(Cl)c1	0	0	66	82	0	0	0	0	0
CCN(CC)c1ccc(C(=O)O)cc1	0	0	0	0	0	-	-	-	-
CC(C)C(NS(=O)(=O)c1ccccc1)C(=O)OCc1cc([N+](=O)[O-])cc2c1OCOC2 (stereo not given)	0	0	0	89	0	0	0	0	0
CCOc1nc(-c2ccccc2)ccc1-c1noc(COC)n1	0	0	0	0	0	0	0	0	0
Nn1c(Cc2cccc3ccccc23)nnc1SCc1c(Cl)cccc1Cl	0	0	0	0	0	-	-	-	-
CC(C)NC(=O)c1sc2nc(-c3cccs3)cc(-c3cccs3)c2c1N	0	0	0	0	0	-	-	-	-
CC[n+]1c(/C=C2\Sc3ccccc3N2C)ccc2cccc(C)c21	0	0	0	151.4	0	0	0	273	535
COc1ccccc1C(O)P(=O)(OC(C)C)c1ccc(N(C)C)cc1 (stereo not given)	0	0	0	0	0	-	-	-	-
O=C1NC(c2ccc(-c3ccccc3[N+](=O)[O-])o2)C(C(=O)c2ccc(F)cc2)C(O)(C(F)(F)F)N1 (stereo not given)	0	0	0	88.4	0	0	0	14.7	0
O=c1cc(-c2ccccc2)[nH][nH]1	0	0	82	0	0	0	0	0	0
COc1cc(OC)cc(C(=O)N[C@H](C(=O)Nc2nc(-c3ccc(OC)c(OC)c3)cs2)C(C)C)c1	-	-	-	-	0	-	-	-	-
COCCn1c(C)cc(C(=O)CSc2nc(C)cc(C)c2C#N)c1C	0	0	0	97	0	0	0	24	0
O=C1/C(=C/c2ccc(N3CCOCC3)o2)SC(=Nc2ccccc2)N1CCc1c[nH]c2ccccc12	0	0	81	127	0	0	0	77	192

Compound activity deposited in PubChem BioAssay by several laboratories.
